# According to ChEMBL document CHEMBL1151922, “Structure-activity relationships of 3,5-disubstituted benzamides as glucokinase activators with potent in vivo efficacy” (Bioorg Med Chem, 2009):
# Calls of active or inactive are those of the source. The calls are words filed in the database; no cut-off is given here.
# Assays:
# [1] = target: T1, Hexokinase-4 (Homo sapiens, UniProt P35557); assay: Activation of flag-tagged human recombinant liver glucokinase expressed in Escherichia coli by glucose-6-phosphate dehydrogenase coupled continuous spectrophotometric assay in presence of 2.5 mM glucose
# T1 sequence (P35557 whole entry): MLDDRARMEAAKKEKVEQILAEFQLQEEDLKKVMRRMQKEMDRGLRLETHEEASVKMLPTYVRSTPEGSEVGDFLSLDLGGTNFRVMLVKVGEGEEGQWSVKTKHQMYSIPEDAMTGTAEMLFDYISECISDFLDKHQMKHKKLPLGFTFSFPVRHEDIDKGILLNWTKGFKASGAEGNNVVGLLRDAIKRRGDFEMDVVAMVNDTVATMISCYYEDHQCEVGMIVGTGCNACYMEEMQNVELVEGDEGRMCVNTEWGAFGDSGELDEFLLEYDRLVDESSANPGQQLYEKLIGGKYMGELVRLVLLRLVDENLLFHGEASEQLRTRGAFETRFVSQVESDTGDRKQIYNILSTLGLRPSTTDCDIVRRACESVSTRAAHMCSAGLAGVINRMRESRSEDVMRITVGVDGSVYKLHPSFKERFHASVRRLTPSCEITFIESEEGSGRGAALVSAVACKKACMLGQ
# [2] = target: T1, Hexokinase-4; assay: Activation of flag-tagged human recombinant liver glucokinase expressed in Escherichia coli by glucose-6-phosphate dehydrogenase coupled continuous spectrophotometric assay in presence of 10 mM glucose
# [3] = Octanol-water distribution coefficient, log D at pH 7.4 by HPLC-MS analysis
# [4] = Solubility in water at pH 7.4 by HPLC-UV method
# [5] = system: Mus musculus; assay: Glucose lowering effect in normal-fed ICR mouse assessed as decrease in blood glucose AUC level at 3 mg/kg, po; assay type: functional, organism-based; set-up: dose 3 mg/kg
# Procedure, shortened: (§1)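 Male ICR mice aged ten to eleven weeks, fed ad libitum, given a single oral dose suspended in 0.5% methylcellulose; vehicle alone served as control. Blood glucose was measured immediately before dosing and at 0.5, 1, 1.5, 2, 3 and 4 h afterwards.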
# [6] = system: Mus musculus; assay: Glucose lowering effect in normal-fed ICR mouse assessed as decrease in blood glucose AUC level at 10 mg/kg, po; assay type: functional, organism-based; set-up: dose 10 mg/kg; procedure, shortened: as §1
# [7] = system: Mus musculus; assay: Glucose lowering effect in high-fat diet mouse assessed as decrease in blood glucose AUC level at 3 mg/kg, po; assay type: functional, organism-based; set-up: dose 3 mg/kg
# Procedure, shortened: (§2)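 Male high-fat-diet mice aged forty-one weeks, fed freely, dosed orally in 0.5% methylcellulose vehicle against a vehicle-only group. Blood glucose was sampled just before dosing and at 1, 2, 4 and 6 h after.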
# [8] = AUC (0 to infinity) in Sprague-Dawley rat at 3 mg/kg, po; assay type: ADME, organism-based; set-up: dose 3 mg/kg, route oral, time infinity; settings: plasma
# [9] = Volume of distribution at steady state in Beagle dog at 0.3 mg/kg, iv; assay type: ADME, organism-based, Canis lupus familiaris; set-up: dose 0.3 mg/kg, route intravenous; settings: in vivo, read-out: Vdss
# [10] = Cmax in Sprague-Dawley rat at 3 mg/kg, po; assay type: ADME, organism-based; set-up: dose 3 mg/kg, route oral; settings: in vivo
# [11] = Plasma clearance in Sprague-Dawley rat at 1 mg/kg, iv; assay type: ADME, organism-based; set-up: dose 1 mg/kg, route intravenous
# [12] = AUC (0 to infinity) in Beagle dog at 0.3 mg/kg, iv; assay type: ADME, organism-based, Canis lupus familiaris; set-up: time infinity, dose 0.3 mg/kg, route intravenous; settings: plasma
# [13] = Tmax in Beagle dog at 1 mg/kg, po; assay type: ADME, organism-based, Canis lupus familiaris; set-up: dose 1 mg/kg, route oral; settings: in vivo
# [14] = Tmax in Sprague-Dawley rat at 3 mg/kg, po; assay type: ADME, organism-based; set-up: dose 3 mg/kg, route oral; settings: in vivo
# [15] = system: Mus musculus; assay: Glucose lowering effect in high-fat diet mouse assessed as decrease in blood glucose level at 10 mg/kg, po; assay type: functional, organism-based; set-up: dose 10 mg/kg; procedure, shortened: as §2
# [16] = Plasma clearance in Beagle dog at 0.3 mg/kg, iv; assay type: ADME, organism-based, Canis lupus familiaris; set-up: dose 0.3 mg/kg, route intravenous
# [17] = system: Mus musculus; assay: Glucose lowering effect in KKAy mouse assessed as decrease in blood glucose AUC level at 10 mg/kg, po; assay type: functional, organism-based; set-up: dose 10 mg/kg
# Procedure, shortened: (§3)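 Male KKAy mice aged nine weeks, fasted 4 h beforehand, given a single oral dose in 0.5% methylcellulose vehicle, with a vehicle-only control group. Blood glucose was read just before dosing and at 0.5, 1, 2 and 4 h afterwards.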
# [18] = Half life in Sprague-Dawley rat at 1 mg/kg, iv; assay type: ADME, organism-based; set-up: dose 1 mg/kg, route intravenous; settings: in vivo
# [19] = system: Mus musculus; assay: Glucose lowering effect in high-fat diet mouse assessed as decrease in blood glucose AUC level at 10 mg/kg, po; assay type: functional, organism-based; set-up: dose 10 mg/kg; procedure, shortened: as §2
# [20] = Half life in Beagle dog at 0.3 mg/kg, iv; assay type: ADME, organism-based, Canis lupus familiaris; set-up: dose 0.3 mg/kg, route intravenous; settings: in vivo
# [21] = Oral bioavailability in Sprague-Dawley rat at 3 mg/kg; assay type: ADME, organism-based; settings: in vivo
# [22] = Cmax in Beagle dog at 1 mg/kg, po; assay type: ADME, organism-based, Canis lupus familiaris; set-up: dose 1 mg/kg, route oral; settings: in vivo
# [23] = Oral bioavailability in Beagle dog at 1 mg/kg; assay type: ADME, organism-based, Canis lupus familiaris; settings: in vivo
# [24] = AUC (0 to infinity) in Sprague-Dawley rat at 1 mg/kg, iv; assay type: ADME, organism-based; set-up: time infinity, dose 1 mg/kg, route intravenous; settings: plasma
# [25] = Volume of distribution at steady state in Sprague-Dawley rat at 1 mg/kg, iv; assay type: ADME, organism-based; set-up: dose 1 mg/kg, route intravenous; settings: in vivo, read-out: Vdss
# [26] = AUC (0 to infinity) in Beagle dog at 1 mg/kg, po; assay type: ADME, organism-based, Canis lupus familiaris; set-up: dose 1 mg/kg, route oral, time infinity; settings: plasma
# [27] = system: Mus musculus; assay: Glucose lowering effect in KKAy mouse assessed as decrease in blood glucose AUC level at 30 mg/kg, po; assay type: functional, organism-based; set-up: dose 30 mg/kg; procedure, shortened: as §3
# [28] = system: Mus musculus; assay: Glucose lowering effect in KKAy mouse assessed as decrease in blood glucose level at 10 mg/kg, po; assay type: functional, organism-based; set-up: dose 10 mg/kg; procedure, shortened: as §3
# [29] = system: Mus musculus; assay: Glucose lowering effect in high-fat diet mouse assessed as decrease in blood glucose level at 3 mg/kg, po; assay type: functional, organism-based; set-up: dose 3 mg/kg; procedure, shortened: as §2
# [30] = system: Mus musculus; assay: Glucose lowering effect in KKAy mouse assessed as decrease in blood glucose level at 30 mg/kg, po; assay type: functional, organism-based; set-up: dose 30 mg/kg; procedure, shortened: as §3
smiles,measurement,setting,value
CS(=O)(=O)c1ccc(Oc2cc(O[C@H]3CCC[C@@H]3O)cc(C(=O)Nc3nccs3)c2)cc1 (stereo in doubt; 6j),EC50,[1],160 nM
same,EC50,[2],90 nM
CC(CO)Cc1cc(Oc2ccc(S(C)(=O)=O)cc2)cc(C(=O)Nc2nccs2)c1 (racemic),EC50,[1],750 nM
same,logD,[3],3.4
same,EC50,[2],250 nM
CS(=O)(=O)c1ccc(Oc2cc(OC3CCCC3)cc(C(=O)Nc3nccs3)c2)cc1,EC50,[1],490 nM
same,logD,[3],> 5
same,EC50,[2],240 nM
CC(CN)Oc1cc(Oc2ccc(S(C)(=O)=O)cc2)cc(C(=O)Nc2nccs2)c1 (racemic),EC50,[1],1500 nM
same,logD,[3],1.1
same,EC50,[2],210 nM
Cc1csc(NC(=O)c2cc(Oc3ccc(S(C)(=O)=O)cc3)cc(OC(C)C)c2)n1,solubility,[4],< 0.1 µg/mL
same,Activity,[5],inactive
same,Activity,[6],inactive
same,logD,[3],> 5
CCC(COC)Oc1cc(Oc2ccc(S(C)(=O)=O)cc2)cc(C(=O)Nc2nccs2)c1 (racemic),EC50,[1],190 nM
same,logD,[3],> 5
same,EC50,[2],60 nM
CS(=O)(=O)c1ccc(Oc2cc(OC(CO)C(F)(F)F)cc(C(=O)Nc3nccs3)c2)cc1 (racemic),EC50,[1],790 nM
same,logD,[3],> 4
same,EC50,[2],240 nM
CN1CCC(Oc2cc(Oc3ccc(S(C)(=O)=O)cc3)cc(C(=O)Nc3nccs3)c2)C1 (racemic),EC50,[1],24000 nM
same,EC50,[2],7300 nM
CS(=O)(=O)c1ccc(Oc2cc(OC3CCOC3)cc(C(=O)Nc3nccs3)c2)cc1 (racemic),logD,[3],4.2
Cc1csc(NC(=O)c2cc(Oc3ccc(S(C)(=O)=O)cc3)cc(OC(C)C(=O)O)c2)n1 (racemic),EC50,[1],30000 nM
same,EC50,[2],7400 nM
CS(=O)(=O)c1ccc(Oc2cc(OCCO)cc(C(=O)Nc3nccs3)c2)cc1,EC50,[1],780 nM
same,logD,[3],2.4
same,EC50,[2],200 nM
CC(CN(C)C)Oc1cc(Oc2ccc(S(C)(=O)=O)cc2)cc(C(=O)Nc2nccs2)c1 (racemic),EC50,[1],12000 nM
same,EC50,[2],2600 nM
CS(=O)(=O)c1ccc(Oc2cc(OC3CCNC3)cc(C(=O)Nc3nccs3)c2)cc1 (racemic),EC50,[1],18000 nM
same,EC50,[2],4200 nM
CS(=O)(=O)c1ccc(Oc2cc(O[C@H]3CCC[C@H]3O)cc(C(=O)Nc3nccs3)c2)cc1,EC50,[1],260 nM
same,EC50,[2],110 nM
CC(CCO)Oc1cc(Oc2ccc(S(C)(=O)=O)cc2)cc(C(=O)Nc2nccs2)c1 (racemic),EC50,[1],150 nM
same,logD,[3],3.4
same,EC50,[2],60 nM
CS(=O)(=O)c1ccc(Oc2cc(OC3CCOCC3)cc(C(=O)Nc3nccs3)c2)cc1,EC50,[1],460 nM
same,logD,[3],4.1
same,EC50,[2],120 nM
CC(C)Oc1cc(Oc2ccc(S(C)(=O)=O)cc2)cc(C(=O)Nc2nccs2)c1,EC50,[1],170 nM
same,logD,[3],> 5
same,EC50,[2],60 nM
COCC(C)Oc1cc(Oc2ccc(S(C)(=O)=O)cc2)cc(C(=O)Nc2nccs2)c1 (racemic),EC50,[1],190 nM
same,logD,[3],4
same,EC50,[2],70 nM
CS(=O)(=O)c1ccc(Oc2cc(O[C@H]3CCOC3)cc(C(=O)Nc3nccs3)c2)cc1,EC50,[1],190 nM
same,EC50,[2],50 nM
CS(=O)(=O)c1ccc(Oc2cc(O[C@H]3CCC[C@@H]3O)cc(C(=O)Nc3nccs3)c2)cc1 (stereo in doubt),EC50,[1],280 nM
same,EC50,[2],170 nM
C[C@@H](CO)Oc1cc(Oc2ccc(S(C)(=O)=O)cc2)cc(C(=O)Nc2nccs2)c1,Activity,[7],Active
same,AUC(0-inf),[8],12 µM·h
same,Vd,[9],1.56 L/kg
same,Cmax,[10],3400 nM
same,clearance,[11],3.9 mL/min/kg
same,AUC(0-inf),[12],2.4 µM·h
same,Tmax,[13],1.2 h
same,Tmax,[14],0.3 h
same,Activity,[15],Active
same,clearance,[16],4.6 mL/min/kg
same,Activity,[17],Active
same,half-life,[18],1.3 h
same,Activity,[5],Active
same,Activity,[19],Active
same,half-life,[20],5.4 h
same,bioavailability,[21],33%
same,Cmax,[22],800 nM
same,Activity,[6],Active
same,bioavailability,[23],57%
same,AUC(0-inf),[24],10 µM·h
same,Vd,[25],0.19 L/kg
same,AUC(0-inf),[26],4.6 µM·h
same,Activity,[27],Active
same,Activity,[28],Active
same,Activity,[29],Active
same,Activity,[30],Active
CS(=O)(=O)c1ccc(Oc2cc(O[C@H]3CCC[C@H]3O)cc(C(=O)Nc3nccs3)c2)cc1 (racemic),EC50,[1],460 nM
same,logD,[3],3.4
same,EC50,[2],120 nM
CS(=O)(=O)c1ccc(Oc2cc(O[C@@H]3CCC[C@@H]3O)cc(C(=O)Nc3nccs3)c2)cc1,EC50,[1],3400 nM
same,EC50,[2],1200 nM
CC(C)C(CO)Oc1cc(Oc2ccc(S(C)(=O)=O)cc2)cc(C(=O)Nc2nccs2)c1 (racemic),EC50,[1],360 nM
same,logD,[3],> 4
same,EC50,[2],200 nM
CS(=O)(=O)c1ccc(Oc2cc(O[C@@H]3CCOC3)cc(C(=O)Nc3nccs3)c2)cc1,EC50,[1],1800 nM
same,EC50,[2],300 nM
CS(=O)(=O)c1ccc(Oc2cc(O[C@@H]3CCC[C@H]3O)cc(C(=O)Nc3nccs3)c2)cc1,EC50,[1],3700 nM
same,EC50,[2],1600 nM
COCC(COC)Oc1cc(Oc2ccc(S(C)(=O)=O)cc2)cc(C(=O)Nc2nccs2)c1,EC50,[1],610 nM
same,logD,[3],> 4
same,EC50,[2],120 nM
Cn1cnnc1Sc1ccc(N)c(C(=O)Nc2nccs2)c1,EC50,[1],420 nM
same,EC50,[2],140 nM
